Test [1] can be described thus: protection of UTI89 from K1F phage lysis – E. coli UTI89, set 5, capsule biogenesis inhibitor project, confirmation (AID 588321). The following applies: E. coli UTI89 K1F phage lysis inhibition, OD600; for CC50: measured here: cytotoxicity; for inhibition of phage lysis: at 100 µM (top of the series). An outline of the steps:
(§1)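 Test system: Uropathogenic E. coli UTI89 (K1 capsule) and kpsM mutant cultures; reagent: K1F phage infection; times: 1.25 h pre-incubation, 3 h after phage, 37 °C; signal: absorbance at 600 nm (OD600); read-out basis: lysis from OD600 3 h after phage; benchmarks: kpsM mutant resisting phage lysis; repeats: quadruplicate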

Test [2] concerns E. coli UTI89 K1F phage lysis inhibition, OD600. Described as above. A digest of the protocol:
as §1

Consider 18 molecules from PubChem BioAssay AID588321 (Southern Research Specialized Biocontainment Screening …, 2011).

The source made the active and inactive calls.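 Rule for the calls: active = phage lysis blocked by at least 50% at any tested concentration; inactive = the rest.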

Usually CC50 stands for the concentration at which the toxic effect on the cells reaches its halfway point. Higher therefore signals lower toxicity to the cells. The IC50 is the concentration that gives 50% inhibition. For `O=C(Nc1cc(-c2ccccc2)sc1C(=O)O)c1ccc(Br)o1`, in test [1], the cytotoxic concentration (CC50) was found to be 104 µM. Also, the IC50 in test [2] is 58.4 µM. With `O=C(Nc1cc(-c2ccccc2)sc1C(=O)O)c1cccc(F)c1`, in test [1], the inhibition of phage lysis was 18.7% (inactive) and the CC50 was 76.9 µM. In the case of `O=C(Nc1cc(-c2ccccc2)sc1C(=O)O)c1cccs1`, in test [1], the CC50 came out at 89.3 µM. Also, in test [2], the half-inhibitory concentration (IC50) is 82.7 µM. Regarding `Cc1c(C(=O)Nc2cc(-c3ccccc3)sc2C(=O)O)oc2ccccc12`, in test [1], the inhibition of phage lysis is 5.2% (inactive) and the half-maximal cytotoxic concentration (CC50) worked out at 48.7 µM. In test [1], `O=C(Nc1cc(-c2ccccc2)sc1C(=O)O)c1cccc(Cl)c1` showed a CC50 of 52.6 µM. Moreover, in test [2], the IC50 was 83.5 µM. Turning to `O=C(Nc1ccncc1)c1ccc2ncsc2c1`, the IC50 in test [2] was 1.03 µM. Turning to `Cc1onc(-c2ccccc2)c1C(=O)Nc1cc(-c2ccccc2)sc1C(=O)O`, in test [1], the inhibition of phage lysis is 3.71% (inactive) and the CC50 stood at 52.6 µM. The corresponding values for `O=C(Nc1cc(-c2ccccc2)sc1C(=O)O)c1ccc(Cl)s1` are 10.1% (inactive) and 71.5 µM. `O=C(Nc1cc(-c2ccccc2)sc1C(=O)O)c1cc(Cl)c2c(c1)OCCO2`: in test [1], the inhibition of phage lysis is 6% (inactive). In the case of `CCOc1ccc(-c2cc(NC(=O)c3c(F)cccc3F)c(C(=O)OC)s2)cc1`, in test [1], the inhibition of phage lysis was 14.9% (inactive) and the CC50 was > 300 µM. The molecule `CCOc1ccc(-c2cc(NC(=O)c3cccc(Cl)c3)c(C(=O)O)s2)cc1` had a half-maximal cytotoxic concentration (CC50) in test [1] of 83.9 µM. For the same molecule, the IC50 in test [2] was 45.6 µM. With `O=C(Nc1cc(-c2ccccc2)sc1C(=O)O)c1cc2ccccc2o1`, in test [1], the inhibition of phage lysis was 10.4% (inactive). With `CCOc1ccc(-c2cc(NC(=O)c3ccc(OC)c(OC)c3)c(C(=O)O)s2)cc1`, in test [1], the CC50 amounted to 82.8 µM. For the same molecule, in test [2], the half-inhibitory concentration (IC50) is 56 µM.

For the molecule `O=C(O)c1sc(-c2ccccc2)cc1NC(=O)C1CCCC1`, in test [1], the inhibition of phage lysis is 15.2% (inactive). Regarding `O=C(Nc1cc(-c2ccccc2)sc1C(=O)O)c1ccc2c(c1)OCCO2`, the CC50 in test [1] came to 82.1 µM. In test [2], the half-inhibitory concentration (IC50) is 42.7 µM. `COC(=O)c1sc(-c2ccccc2)cc1NC(=O)c1c(F)cccc1F`: in test [1], the inhibition of phage lysis is 29.8% (inactive) and the CC50 is 10.4 µM. For `O=C(O)c1sc(-c2ccccc2)cc1NC(=O)C1CCCCC1`, the inhibition of phage lysis in test [1] was 16.1% (inactive).

In test [1], `Cc1ccc(C(=O)Nc2cc(-c3ccccc3)sc2C(=O)O)s1` yielded a CC50 of 63.6 µM.
